Assay results pooled from the literature.
HCK: Tyrosine-protein kinase HCK (HCK, Homo sapiens, UniProt P08631)
MAOB: Amine oxidase [flavin-containing] B (MAOB, Homo sapiens, UniProt P27338)

| SMILES | target | test | conditions | endpoint | result |
| --- | --- | --- | --- | --- | --- |
| Nc1ncnc2c1ncn2[C@@H]1O[C@H](COP(=O)(O)OP(=O)(O)OP(=O)(O)O)[C@@H](O)[C@H]1O | GUK1 (Homo sapiens, UniProt Q16774) | enzyme activity, substrate |  | Km | 102 µM |
| CCCCC(=O)Nc1ccc(-c2ccc3ncn(CCC)c(=O)c3c2)cn1 | HCK | binding, competition with immobilised ligand | 0.5 µM | remaining binding | 98% |
| O=C(Nc1ccccc1Br)c1ccc2c(c1)C(=O)NC2=O | MAOB | enzyme activity, inhibitor | 1 µM | inhibition | < 5% |
| NC/C(=C\F)COc1cccc(Cn2c(=S)[nH]c(=O)c3[nH]cnc32)c1 | MAOB | enzyme activity, inhibitor | 200 pM | inhibition | 29.1% |
| COc1ccc2oc(-c3ccc4nc(N)oc4c3)c/c(=N\c3ccccc3NC(=O)CCN)c2c1 | Phosphatidylinositol 3-kinase C2 domain-containing subunit gamma (PIK3C2G, Homo sapiens, UniProt O75747) | binding | 1 µM | remaining binding | 37% |
| C#Cc1cc(-c2cc(Nc3nc(N[C@@H](C)c4ccc(F)cn4)ncc3Cl)n[nH]2)ccc1C=O | Dual specificity tyrosine-phosphorylation-regulated kinase 4 (DYRK4, Homo sapiens, UniProt Q9NR20) | enzyme activity, inhibitor | 0.2 µM | inhibition | 4.78% |
| O=C(Nc1ccc(F)c(Br)c1)c1ccc2c(c1)C(=O)NC2=O | MAOB | enzyme activity, inhibitor | 1 µM | inhibition | 97.3% |
| C1=C/COCc2cc(ccc2OCCN2CCCC2)Nc2nccc(n2)-c2cccc(c2)COC/1 | HCK | binding | 0.1 µM | remaining binding | 100% |
| Cc1cc(S(=O)(=O)N[C@H]2CC[C@H](CN3CCN(c4ccc(C5CCC(=O)NC5=O)cc4F)CC3)CC2)ccc1Nc1ncc(C(F)(F)F)c(N2CCC[C@](C)(O)C2)n1 (some centres unmarked) | NUAK family SNF1-like kinase 2 (NUAK2, Homo sapiens, UniProt Q9H093) | binding, competition with immobilised ligand | 1 µM | remaining binding | 26% |
| O=C(N[C@@H](CSCc1nc2cc([N+](=O)[O-])ccc2[nH]1)C(=O)NO)c1ccccc1 | Lactoylglutathione lyase (GLO1, Homo sapiens, UniProt Q04760) | enzyme activity, inhibitor | 1 µM | inhibition | 13.6% |
| O=C(Nc1ccc(F)c(F)c1)c1ccc2c(c1)C(=O)NC2=O | MAOB | enzyme activity, inhibitor | 1 µM | inhibition | 90.6% |
| Cc1cc(F)cc2c(CCC(=O)N[C@@H]3C(=O)NC[C@H]3O)c(-c3ccc(F)cc3)[nH]c12 | Histamine H1 receptor (HRH1, Homo sapiens, UniProt P35367) | cell-free assay | 10 µM | inhibition | 17% |
| O=C(Nc1ccc(Cl)cc1)c1ccc2c(c1)C(=O)NC2=O | MAOB | enzyme activity, inhibitor | 1 µM | inhibition | 52% |
| CC(=O)ON=C1C=CC(=C(C#N)c2ccccc2)C=C1 | Receptor-interacting serine/threonine-protein kinase 3 (RIPK3, Homo sapiens, UniProt Q9Y572) | enzyme activity, inhibitor, ADP detection | 20 µM | activity vs control | 110% |
